Experimental data published in ChEMBL document CHEMBL4393672, “High affinity CXCR4 inhibitors generated by linking low affinity peptides” (Eur J Med Chem, 2019).
pIC50: −log10 of the molar value. The source made the active and inactive calls. No cut-off for these calls is given here. Residues, ends and D or L forms follow the SMILES beside them.

What was measured:
[1] = target: T1, C-X-C chemokine receptor type 4 (Homo sapiens, UniProt P61073); assay: Competitive binding affinity to CXCR4 in human SupT1 cells incubated for 40 mins by 12G5 antibody based fluorescence analysis; type: cell-based
T1 sequence (P61073 whole entry): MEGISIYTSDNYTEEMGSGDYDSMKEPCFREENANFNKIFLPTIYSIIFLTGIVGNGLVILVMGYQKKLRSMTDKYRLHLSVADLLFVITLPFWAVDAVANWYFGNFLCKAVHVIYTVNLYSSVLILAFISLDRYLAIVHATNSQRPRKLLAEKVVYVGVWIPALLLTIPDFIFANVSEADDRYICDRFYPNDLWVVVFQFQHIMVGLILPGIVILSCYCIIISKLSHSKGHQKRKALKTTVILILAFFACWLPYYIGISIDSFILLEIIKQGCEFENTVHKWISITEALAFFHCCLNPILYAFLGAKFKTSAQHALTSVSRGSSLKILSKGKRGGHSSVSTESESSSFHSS

[2] = system: Human immunodeficiency virus 1; assay: Antiviral activity against Human immunodeficiency virus 1 NL4-3 infected in human PBMC cells assessed as inhibition of extracellular p24 level preincubated with cells for 2 hrs followed by viral infection for 2 hrs and measured after 5 days by ELISA
[3] = system: C-X-C chemokine receptor type 4 (Homo sapiens), P61073 [R30A]; assay: Binding affinity to CXCR4 R30A mutant (unknown origin) expresssed in CHO cells at 200 nM incubated for 30 mins by 12G5 antibody based fluorescence analysis; type: cell-based
C-X-C chemokine receptor type 4 (Homo sapiens), P61073 [R30A], sequence (P61073 whole entry R30A): as the sequence (P61073 whole entry) above, with R30A counted along it
How it was run: (§1)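 Mutational mapping in CHO cells expressing wild-type or mutant CXCR4, 5×10^5 cells/well. Cells were incubated with a single 200 nM peptide concentration plus 12G5 anti-CD184 antibody in FACS buffer on ice for 30 min. FITC anti-mouse IgG was then added for 30 min on ice. Fluorescence was read at 485/528 nm and normalized to control, in duplicate across at least three experiments.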

[4] = Stability of compound in 10% FBS assessed as compound remaining at 1mM after 1 hr by HPLC analysis relative to control; type: ADME, cell-free, Bos taurus, Serum; conditions: cattle, read-out: Stability
How it was run: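 Peptide dissolved at 1 mM in culture medium with 10% FBS, incubated at 37°C; samples taken over time and analysed by C18 HPLC, UV 220 nm; remaining peptide from peak intensity relative to original peak.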

[5] = system: C-X-C chemokine receptor type 4 (Homo sapiens), P61073 [D262N]; assay: Binding affinity to CXCR4 D262N mutant (unknown origin) expresssed in CHO cells at 200 nM incubated for 30 mins by 12G5 antibody based fluorescence analysis; type: cell-based
C-X-C chemokine receptor type 4 (Homo sapiens), P61073 [D262N], sequence (P61073 whole entry D262N): as the sequence (P61073 whole entry) above, with D262N counted along it
How it was run: (§2)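 Wild-type or mutant CXCR4 cells (5×10⁵/well) incubated with single 200 nM concentration in FACS buffer (0.5% BSA, 0.05% azide in PBS) plus 12G5 anti-CD184 antibody, 30 min on ice; washed, FITC anti-mouse IgG 30 min on ice; fluorescence 485ex/528em; duplicates, ≥3 independent experiments, normalized as percent of control.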

[6] = system: C-X-C chemokine receptor type 4 (Homo sapiens), P61073 [W94A]; assay: Competitive binding affinity at CXCR4 W94A mutant (unknown origin) expressed in CHO cells at 200 nM incubated for 30 mins by 12G5 antibody based fluorescence analysis; type: cell-based; how it was run: as §2
C-X-C chemokine receptor type 4 (Homo sapiens), P61073 [W94A], sequence (P61073 whole entry W94A): as the sequence (P61073 whole entry) above, with W94A counted along it

[7] = target: T1, C-X-C chemokine receptor type 4; assay: Antagonist activity at CXCR4 (unknown origin) in CHO cells assessed as reduction in SDF-1alpha-induced ERK phosphorylation level at 50 uM incubated for 30 mins followed by SDF1-alpha addition measured after 5 mins by Western blot analysis; type: cell-based
How it was run: (§3)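 CXCR4-expressing CHO cells grown in DMEM with 10% FBS, seeded at 10^6 cells/well for 24 h, then moved to serum-free medium. Cells were pretreated with 50 μM peptide for 30 min, then stimulated with 12.5 nM SDF-1α for 5 min. Lysates were adjusted to 3 mg/mL, run on 12% SDS-PAGE and immunoblotted for phospho-AKT/ERK with ECL detection. Bands were quantified by densitometry as % control.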

[8] = target: T1, C-X-C chemokine receptor type 4; assay: Antagonist activity at CXCR4 (unknown origin) in CHO cells assessed as reduction in SDF-1alpha-induced Akt phosphorylation level at 50 uM incubated for 30 mins followed by SDF1-alpha addition measured after 5 mins by Western blot analysis; type: cell-based; how it was run: as §3
[9] = target: T1, C-X-C chemokine receptor type 4; assay: Antagonist activity at CXCR4 (unknown origin) expressed in CHO cells assessed as reduction in basal phosphorylated AKT expression at 50 uM incubated for 30 mins followed by measured after 5 mins by Western blot analysis; type: cell-based
[10] = system: C-X-C chemokine receptor type 4 (Homo sapiens), P61073 [Y116A]; assay: Competitive binding affinity at CXCR4 Y116A mutant (unknown origin) expressed in CHO cells at 200 nM incubated for 30 mins by 12G5 antibody based fluorescence analysis; type: cell-based; how it was run: as §2
C-X-C chemokine receptor type 4 (Homo sapiens), P61073 [Y116A], sequence (P61073 whole entry Y116A): as the sequence (P61073 whole entry) above, with Y116A counted along it

[11] = system: Human immunodeficiency virus 1; assay: Antiviral activity against Human immunodeficiency virus 1 NL4-3 infected in human PBMC cells assessed as reduction in intracellular p24 level at 100 nM preincubated with cells 2 hrs followed by viral infection and measured after 24 hrs by ELISA; type: functional
How it was run: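 PBMCs from healthy donors (2.5×10^6 cells/mL) were exposed to compound for 2 h, washed, and infected with HIV-1 NL4-3 at MOI 0.02 for 2 h at 37°C. Cells were washed, resuspended in complete medium and incubated 24 h. Cells were then lysed with protease inhibitor, and intracellular p24 was quantified by ELISA.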

[12] = target: T1, C-X-C chemokine receptor type 4; assay: Competitive binding affinity to CXCR4 receptor (unknown origin) expressed in CHO cells incubated for 40 mins by 12G5 antibody based fluorescence analysis; type: cell-based
[13] = system: C-X-C chemokine receptor type 4 (Homo sapiens), P61073 [Y45A]; assay: Competitive binding affinity to CXCR4 Y45A mutant (unknown origin) expressed in CHO cells at 200 nM incubated for 30 mins by 12G5 antibody based fluorescence analysis; type: cell-based; how it was run: as §2
C-X-C chemokine receptor type 4 (Homo sapiens), P61073 [Y45A], sequence (P61073 whole entry Y45A): as the sequence (P61073 whole entry) above, with Y45A counted along it

[14] = target: T1, C-X-C chemokine receptor type 4; assay: Antagonist activity at CXCR4 receptor in human SupT1 cells assessed as inhibition of SDF-1alpha-induced calcium release at 1 uM preincubated for 2 to 3 mins followed by SDF-1alpha addition by Fluo-4AM dye based fluorescence assay relative to control; type: functional, cell-based
How it was run: (§4)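 SupT1 cells loaded with Fluo-4AM (2 µM) plus probenecid (5 µM) for 30 min at 37°C in HBSS/20 mM HEPES, washed; 1×10⁶ cells/mL exposed to compound 2–3 min, then stimulated with 50 nM SDF-1α; fluorescence read at […]/510em.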

[15] = system: C-X-C chemokine receptor type 4 (Homo sapiens), P61073 [W195A]; assay: Competitive binding affinity to CXCR4 W195A mutant (unknown origin) expresssed in CHO cells at 200 nM incubated for 30 mins by 12G5 antibody based fluorescence analysis; type: cell-based; how it was run: as §2
C-X-C chemokine receptor type 4 (Homo sapiens), P61073 [W195A], sequence (P61073 whole entry W195A): as the sequence (P61073 whole entry) above, with W195A counted along it

[16] = system: C-X-C chemokine receptor type 4 (Homo sapiens), P61073 [E288Q]; assay: Binding affinity to CXCR4 E288Q mutant (unknown origin) expresssed in CHO cells at 200 nM incubated for 30 mins by 12G5 antibody based fluorescence analysis; type: cell-based; how it was run: as §2
C-X-C chemokine receptor type 4 (Homo sapiens), P61073 [E288Q], sequence (P61073 whole entry E288Q): as the sequence (P61073 whole entry) above, with E288Q counted along it

[17] = target: T1, C-X-C chemokine receptor type 4; assay: Inhibition of N-terminal flag-tagged CXCR4 (unknown origin) internalization expressed in CHO cells incubated for 45 mins and measured after 1 hr by FITC-labeled anti-flag antibody based fluorescence analysis
[18] = system: C-X-C chemokine receptor type 4 (Homo sapiens), P61073 [Q200A]; assay: Binding affinity to CXCR4 Q200A mutant (unknown origin) expresssed in CHO cells at 200 nM incubated for 30 mins by 12G5 antibody based fluorescence analysis; type: cell-based; how it was run: as §1
C-X-C chemokine receptor type 4 (Homo sapiens), P61073 [Q200A], sequence (P61073 whole entry Q200A): as the sequence (P61073 whole entry) above, with Q200A counted along it

[19] = system: C-X-C chemokine receptor type 4 (Homo sapiens), P61073 [V112A]; assay: Competitive binding affinity to CXCR4 V112A mutant (unknown origin) expresssed in CHO cells at 200 nM incubated for 30 mins by 12G5 antibody based fluorescence analysis; type: cell-based; how it was run: as §1
C-X-C chemokine receptor type 4 (Homo sapiens), P61073 [V112A], sequence (P61073 whole entry V112A): as the sequence (P61073 whole entry) above, with V112A counted along it

[20] = system: PBMC; assay: Cytotoxicity against HIV1 NL4-3 infected in human PBMC cells assessed as cell viability at 50 uM preincubated with cells for 2 hrs followed by viral infection for 2 hrs and measured after 5 days by CellTiter-Blue assay; type: cell-based; conditions: 120 h
How it was run: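 PBMCs were seeded at the anti-HIV assay densities and treated in parallel under the same X4 infection and compound exposure conditions. After 5 days at 37°C, viability was read by CellTiter-Blue fluorescence (560/590 nm). The top concentration tested was 50 μM.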

[21] = target: T1, C-X-C chemokine receptor type 4; assay: Antagonist activity at CXCR4 receptor in human SupT1 cells assessed as inhibition of SDF-1alpha-induced calcium release preincubated for 2 to 3 mins followed by SDF-1alpha addition by Fluo-4AM dye based fluorescence assay; type: functional, cell-based; how it was run: as §4
[22] = Stability of compound in water assessed as compound remaining at 1mM at 37 degC after 48 hrs by HPLC analysis relative to control; type: physicochemical; conditions: read-out: Stability
[23] = system: C-X-C chemokine receptor type 4 (Homo sapiens), P61073 [D97A]; assay: Binding affinity to CXCR4 D97A mutant (unknown origin) expresssed in CHO cells at 200 nM incubated for 30 mins by 12G5 antibody based fluorescence analysis; type: cell-based; how it was run: as §2
C-X-C chemokine receptor type 4 (Homo sapiens), P61073 [D97A], sequence (P61073 whole entry D97A): as the sequence (P61073 whole entry) above, with D97A counted along it

SMILES | pIC50 [1] | inhibition [2] | Activity [5] | Activity [6] | Activity [10] | Activity [13] | Activity [15] | Activity [16] | other results
CC(C)C[C@@H](N)C(=O)NCC(=O)N[C@H](C)C(=O)N[C@H](CO)C(=O)N[C@H](Cc1c[nH]c2ccccc12)C(=O)N[C@H](Cc1cnc[nH]1)C(=O)N[C@H](CCCNC(=N)N)C(=O)N1CCC[C@@H]1C(=O)N[C@H](CC(=O)O)C(=O)N[C@H](CCCCN)C(=O)N[C@H](CS)C(=O)N[C@H](CS)C(=O)N[C@H](CC(C)C)C(=O)NCC(=O)N[C@H](Cc1ccc(O)cc1)C(=O)N[C@H](CCC(N)=O)C(=O)N[C@H](CCCCN)C(=O)N[C@H](CCCNC(=N)N)C(=O)N1CCC[C@@H]1C(=O)N[C@H](CC(C)C)C(=O)N1CCC[C@@H]1C(=O)NCCCCCC(=O)N[C@@H](CCCCN)C(=O)NCC(=O)N[C@@H](CC(C)C)C(=O)N[C@@H](CC(C)C)C(=O)NCC(=O)N[C@@H](CC(C)C)C(=O)N[C@@H](CO)C(=O)N[C@@H](CCCCN)C(N)=O | 6.83 | – | – | – | – | – | – | – | –
CC(C)C[C@@H](N)C(=O)NCC(=O)N[C@H](C)C(=O)N[C@H](CO)C(=O)N[C@H](Cc1c[nH]c2ccccc12)C(=O)N[C@H](Cc1cnc[nH]1)C(=O)N[C@H](CCCNC(=N)N)C(=O)N1CCC[C@@H]1C(=O)N[C@H](CC(=O)O)C(=O)N[C@H](CCCCN)C(=O)N[C@H](CCCCN)C(=O)N[C@H](CCCNC(=N)N)C(=O)NCCCCCC(=O)N[C@@H](CCCCN)C(=O)N[C@@H](CCCNC(=N)N)C(=O)N[C@@H](CCCCN)C(=O)N[C@H](C(=O)N[C@@H](CC(N)=O)C(=O)N[C@@H](CC(N)=O)C(=O)N[C@@H](CC(N)=O)C(=O)N1CCC[C@H]1C(=O)N[C@@H](CCCNC(=N)N)C(=O)N[C@H](C(=O)N[C@@H](CS)C(=O)O)[C@@H](C)O)[C@@H](C)O | 7.85 | Dose-dependent effect | inactive | inactive | inactive | inactive | inactive | inactive | pIC50 [2]: 7.03; Activity [3]: Active; remaining at 1 h, 1000 µM [4]: 80%; Activity [7]: Active; Activity [8]: Active; Activity [9]: Active; inhibition at 0.1 µM [11]: 16%; pIC50 [12]: 7.80; inhibition [14]: 100%; Activity [17]: inactive; Activity [18]: inactive; Activity [19]: inactive; Activity [20]: Non-Toxic; inhibition [21]: Dose-dependent effect; remaining at 48 h, 1000 µM [22]: 87%
CC(C)C[C@@H](N)C(=O)NCC(=O)N[C@H](C)C(=O)N[C@H](CO)C(=O)N[C@H](Cc1c[nH]c2ccccc12)C(=O)N[C@H](Cc1cnc[nH]1)C(=O)N[C@H](CCCNC(=N)N)C(=O)N1CCC[C@@H]1C(=O)N[C@H](CC(=O)O)C(=O)N[C@H](CCCCN)C(=O)N[C@H](CS)C(=O)N[C@H](CS)C(=O)N[C@H](CC(C)C)C(=O)NCC(=O)N[C@H](Cc1ccc(O)cc1)C(=O)N[C@H](CCC(N)=O)C(=O)N[C@H](CCCCN)C(=O)N[C@H](CCCNC(=N)N)C(=O)N1CCC[C@@H]1C(=O)N[C@H](CC(C)C)C(=O)N1CCC[C@@H]1C(=O)NCCCCCC(=O)N[C@@H](CCCCN)C(=O)N[C@H](CCCCN)C(=O)N[C@H](CCCNC(=N)N)C(=O)N[C@H](Cc1ccccc1)C(=O)N[C@H](Cc1ccccc1)C(=O)N[C@H](CC(=O)O)C(=O)NCC(=O)N[C@H](CC(C)C)C(=O)N[C@H](CC(C)C)C(N)=O | 6.71 | – | – | – | – | – | – | – | –
CC(C)C[C@@H](N)C(=O)NCC(=O)N[C@H](C)C(=O)N[C@H](CO)C(=O)N[C@H](Cc1c[nH]c2ccccc12)C(=O)N[C@H](Cc1cnc[nH]1)C(=O)N[C@H](CCCNC(=N)N)C(=O)N1CCC[C@@H]1C(=O)N[C@H](CC(=O)O)C(=O)N[C@H](CCCCN)C(N)=O (HELM PEPTIDE1{[dL].G.[dA].[dS].[dW].[dH].[dR].[dP].[dD].[dK].[am]}$$$$V2.0) | – | inactive | inactive | Active | Active | Active | inactive | inactive | inhibition [11]: inactive; Activity [23]: inactive
